In brackets after ≈: the same amount, converted by molar mass. Activity calls are given as the source filed them. The rule behind the calls is not given here.
How the values were obtained:
Cytochrome P450 1A2 [1] = target: T1, Cytochrome P450 1A2 (Homo sapiens, UniProt P05177); experiment: Inhibition of CYP1A2 (unknown origin); assay type: ADME
Summary of the method: (§1)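 Inhibition of CYP1A2, 2B6, 2C19, 2C8, 2C9, 2D6 and 3A4 tested in vitro at concentrations up to 10 µM.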

Cytochrome P450 2B6 [2] = target: T2, Cytochrome P450 2B6 (Homo sapiens, UniProt P20813); experiment: Inhibition of CYP2B6 (unknown origin); assay type: ADME; summary of the method: as §1
T2 sequence (P20813 whole entry): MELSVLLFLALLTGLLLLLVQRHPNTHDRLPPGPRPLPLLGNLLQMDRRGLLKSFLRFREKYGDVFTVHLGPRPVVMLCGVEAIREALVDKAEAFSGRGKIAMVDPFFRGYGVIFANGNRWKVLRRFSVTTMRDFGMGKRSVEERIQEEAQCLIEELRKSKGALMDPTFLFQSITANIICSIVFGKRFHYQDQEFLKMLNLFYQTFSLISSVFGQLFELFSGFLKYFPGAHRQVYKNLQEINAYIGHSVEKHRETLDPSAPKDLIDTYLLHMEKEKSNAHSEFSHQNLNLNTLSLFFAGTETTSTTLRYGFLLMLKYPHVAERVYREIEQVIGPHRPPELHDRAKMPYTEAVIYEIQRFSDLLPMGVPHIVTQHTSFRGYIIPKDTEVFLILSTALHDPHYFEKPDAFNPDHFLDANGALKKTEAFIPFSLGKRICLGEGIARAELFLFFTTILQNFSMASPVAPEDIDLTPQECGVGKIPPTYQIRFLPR

Cytochrome P450 2C9 [3] = target: T3, Cytochrome P450 2C9 (Homo sapiens, UniProt P11712); experiment: Inhibition of CYP2C9 (unknown origin); assay type: ADME; summary of the method: as §1
T3 sequence (P11712 whole entry): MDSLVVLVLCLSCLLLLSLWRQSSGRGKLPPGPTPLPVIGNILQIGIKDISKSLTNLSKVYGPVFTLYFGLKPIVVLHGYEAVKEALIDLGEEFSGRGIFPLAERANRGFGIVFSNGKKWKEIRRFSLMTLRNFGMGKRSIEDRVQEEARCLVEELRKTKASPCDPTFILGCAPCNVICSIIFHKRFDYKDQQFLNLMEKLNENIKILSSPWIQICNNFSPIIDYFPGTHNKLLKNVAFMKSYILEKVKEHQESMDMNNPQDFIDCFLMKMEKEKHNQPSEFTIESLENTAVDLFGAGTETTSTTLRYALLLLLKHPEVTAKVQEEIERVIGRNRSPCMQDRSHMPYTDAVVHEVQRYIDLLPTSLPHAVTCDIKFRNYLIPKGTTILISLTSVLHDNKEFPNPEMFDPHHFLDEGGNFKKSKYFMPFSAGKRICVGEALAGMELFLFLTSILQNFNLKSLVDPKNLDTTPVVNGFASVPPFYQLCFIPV

Cytochrome P450 2C8 [4] = target: T4, Cytochrome P450 2C8 (Homo sapiens, UniProt P10632); experiment: Inhibition of CYP2C8 (unknown origin); assay type: ADME; summary of the method: as §1
T4 sequence (P10632 whole entry): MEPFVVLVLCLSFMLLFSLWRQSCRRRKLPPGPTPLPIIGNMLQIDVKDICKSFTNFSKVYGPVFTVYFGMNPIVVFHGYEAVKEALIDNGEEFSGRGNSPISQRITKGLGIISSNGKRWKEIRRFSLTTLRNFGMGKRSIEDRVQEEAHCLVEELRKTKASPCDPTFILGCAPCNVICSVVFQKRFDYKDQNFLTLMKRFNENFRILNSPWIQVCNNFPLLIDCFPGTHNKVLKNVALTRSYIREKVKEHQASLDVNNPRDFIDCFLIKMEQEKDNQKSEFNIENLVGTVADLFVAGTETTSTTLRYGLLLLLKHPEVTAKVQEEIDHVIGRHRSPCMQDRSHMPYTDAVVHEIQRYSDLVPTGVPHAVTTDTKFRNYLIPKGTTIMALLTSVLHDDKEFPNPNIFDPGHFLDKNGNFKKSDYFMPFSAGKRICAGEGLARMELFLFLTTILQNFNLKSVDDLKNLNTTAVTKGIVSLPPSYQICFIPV

Cytochrome P450 2D6 [5] = target: T5, Cytochrome P450 2D6 (Homo sapiens, UniProt P10635); experiment: Inhibition of CYP2D6 (unknown origin); assay type: ADME; summary of the method: as §1
T5 sequence (P10635 whole entry): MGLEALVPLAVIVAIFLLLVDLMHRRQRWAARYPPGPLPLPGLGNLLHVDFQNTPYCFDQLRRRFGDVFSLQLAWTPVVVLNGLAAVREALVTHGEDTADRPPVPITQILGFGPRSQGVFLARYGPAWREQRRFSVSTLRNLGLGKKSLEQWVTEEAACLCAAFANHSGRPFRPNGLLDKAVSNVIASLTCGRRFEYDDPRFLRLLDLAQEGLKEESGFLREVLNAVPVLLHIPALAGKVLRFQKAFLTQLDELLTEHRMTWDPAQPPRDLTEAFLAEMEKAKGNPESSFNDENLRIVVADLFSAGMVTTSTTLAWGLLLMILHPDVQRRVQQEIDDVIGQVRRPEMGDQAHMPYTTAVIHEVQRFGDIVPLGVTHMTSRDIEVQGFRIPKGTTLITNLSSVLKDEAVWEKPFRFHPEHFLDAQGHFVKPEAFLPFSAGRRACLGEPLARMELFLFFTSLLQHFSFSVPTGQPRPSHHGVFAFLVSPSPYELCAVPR

Cytochrome P450 3A4 [6] = target: T6, Cytochrome P450 3A4 (Homo sapiens, UniProt P08684); experiment: Inhibition of CYP3A4 (unknown origin); assay type: ADME; summary of the method: as §1
T6 sequence (P08684 whole entry): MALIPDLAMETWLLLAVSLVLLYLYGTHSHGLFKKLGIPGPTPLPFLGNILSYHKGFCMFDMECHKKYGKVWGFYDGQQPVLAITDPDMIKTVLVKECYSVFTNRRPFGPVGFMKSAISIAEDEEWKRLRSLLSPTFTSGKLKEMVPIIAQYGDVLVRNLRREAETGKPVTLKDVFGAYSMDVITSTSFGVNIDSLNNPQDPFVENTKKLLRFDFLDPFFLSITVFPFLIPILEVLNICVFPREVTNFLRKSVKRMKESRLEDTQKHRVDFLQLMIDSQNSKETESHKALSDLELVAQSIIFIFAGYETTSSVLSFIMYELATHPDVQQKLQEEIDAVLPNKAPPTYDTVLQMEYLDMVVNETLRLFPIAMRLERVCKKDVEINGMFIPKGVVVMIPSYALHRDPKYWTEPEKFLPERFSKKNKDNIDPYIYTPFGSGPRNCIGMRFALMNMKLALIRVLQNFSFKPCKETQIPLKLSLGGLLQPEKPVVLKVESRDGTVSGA

[7] = target: Adrenergic receptor alpha-1 (Rattus norvegicus) (UniProt P15823+P23944+P43140); experiment: Inhibition of rat adrenergic alpha1 receptor at 10 uM
Summary of the method: (§2)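 Off-target selectivity panel covering 13 receptors, four ion channels, one transporter and one enzyme, plus prostanoid DP1, FP, IP and TP receptors and COX-1/2. Test concentration 10 µM.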

[8] = target: Adrenergic receptor alpha-2 (Rattus norvegicus) (UniProt P22086+P19328+P22909); experiment: Inhibition of rat adrenergic alpha2 receptor at 10 uM; summary of the method: as §2
[9] = target: Beta-1 adrenergic receptor (Homo sapiens) (UniProt P08588); experiment: Inhibition of human adrenergic beta1 receptor at 10 uM; summary of the method: as §2
[10] = target: Beta-2 adrenergic receptor (Homo sapiens) (UniProt P07550); experiment: Inhibition of human adrenergic beta2 receptor at 10 uM; summary of the method: as §2
[11] = target: D(1A) dopamine receptor (Homo sapiens) (UniProt P21728); experiment: Inhibition of human dopamine D1 receptor at 10 uM; summary of the method: as §2
[12] = target: D(2) dopamine receptor (Homo sapiens) (UniProt P14416); experiment: Inhibition of human dopamine D2 short receptor at 10 uM; summary of the method: as §2
[13] = target: Histamine H1 receptor (Homo sapiens) (UniProt P35367); experiment: Inhibition of human histamine H1 receptor at 10 uM; summary of the method: as §2
[14] = target: Muscarinic acetylcholine receptor M2 (Homo sapiens) (UniProt P08172); experiment: Inhibition of human muscarinic M2 receptor at 10 uM; summary of the method: as §2
Chain of Muscarinic acetylcholine receptor M2 (Homo sapiens) (P08172 whole entry): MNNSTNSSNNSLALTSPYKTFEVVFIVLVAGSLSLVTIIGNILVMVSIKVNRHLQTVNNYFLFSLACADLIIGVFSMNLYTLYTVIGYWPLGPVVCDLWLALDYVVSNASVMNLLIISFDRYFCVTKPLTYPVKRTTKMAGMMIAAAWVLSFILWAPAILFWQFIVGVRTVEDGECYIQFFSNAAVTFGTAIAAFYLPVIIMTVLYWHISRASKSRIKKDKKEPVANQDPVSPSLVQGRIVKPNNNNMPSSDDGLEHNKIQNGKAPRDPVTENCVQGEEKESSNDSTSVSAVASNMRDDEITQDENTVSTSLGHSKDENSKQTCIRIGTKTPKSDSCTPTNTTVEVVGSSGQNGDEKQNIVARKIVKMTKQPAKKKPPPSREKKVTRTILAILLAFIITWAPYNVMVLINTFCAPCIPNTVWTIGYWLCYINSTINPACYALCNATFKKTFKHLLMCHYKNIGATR

[15] = target: Muscarinic acetylcholine receptor M3 (Homo sapiens) (UniProt P20309); experiment: Inhibition of human muscarinic M3 receptor at 10 uM; summary of the method: as §2
[16] = target: Mu-type opioid receptor (Homo sapiens) (UniProt P35372); experiment: Inhibition of human Mu-type opioid receptor 10 uM; summary of the method: as §2
Chain of Mu-type opioid receptor (Homo sapiens) (P35372 whole entry): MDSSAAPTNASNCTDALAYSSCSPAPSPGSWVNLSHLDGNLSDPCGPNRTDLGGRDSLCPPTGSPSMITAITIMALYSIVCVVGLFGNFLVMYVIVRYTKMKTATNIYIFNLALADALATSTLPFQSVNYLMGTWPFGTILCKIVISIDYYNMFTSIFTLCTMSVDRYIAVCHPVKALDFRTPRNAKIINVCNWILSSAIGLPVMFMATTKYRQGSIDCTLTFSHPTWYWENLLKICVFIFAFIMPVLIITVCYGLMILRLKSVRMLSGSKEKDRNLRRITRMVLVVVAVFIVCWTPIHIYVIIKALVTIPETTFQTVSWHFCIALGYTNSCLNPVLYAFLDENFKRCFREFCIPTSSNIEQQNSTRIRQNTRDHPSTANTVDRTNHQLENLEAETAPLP

Rattus norvegicus [17] = experiment: Antiinflammatory activity in rat adjuvant induced arthritis model assessed as suppression of Mycobacterium tuberculosis H37 RA induced paw swelling at 30 mg/kg measured from day 11 to 15 relative to vehicle control; assay type: functional, organism-based
Summary of the method: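 Rat adjuvant-induced arthritis: paw widths measured, then 0.25 mg adjuvant (Mycobacterium tuberculosis H37 RA) in 100 µl mineral oil given intradermally at tail base (day 0). On day 11, width of both paws was re-measured as percent change from day 0, and rats were randomized on this and body weight before dosing. Rats were euthanized day 15 without further dosing and paw width measured.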

[18] = target: L-type calcium channel dihydropyridine binding site (Homo sapiens, UniProt O60840+Q01668+Q13698+Q13936); experiment: Inhibition of L-type calcium channel dihydropyridine binding site (unknown origin) at 10 uM; assay type: protein assay; summary of the method: as §2
[19] = target: L-type calcium channel diltiazem binding site (Homo sapiens, UniProt O60840+Q01668+Q13698+Q13936); experiment: Inhibition of L-type calcium channel diltiazem binding site (unknown origin) at 10 uM; assay type: protein assay; summary of the method: as §2
[20] = target: L-type calcium channel verapamil binding site (Homo sapiens, UniProt O60840+Q01668+Q13698+Q13936); experiment: Inhibition of L-type calcium channel verapamil binding site (unknown origin) at 10 uM; assay type: protein assay; summary of the method: as §2
[21] = target: Sodium-dependent noradrenaline transporter (Homo sapiens) (UniProt P23975); experiment: Inhibition of human norepinephrine transporter at 10 uM
[22] = target: Acetylcholinesterase (Homo sapiens) (UniProt P22303); experiment: Inhibition of human acetylcholinesterase at 10 uM
Cytochrome P450 1A2 [23] = target: T1, Cytochrome P450 1A2; experiment: Inhibition of CYP1A2 (unknown origin) at 10 uM; assay type: ADME; summary of the method: as §1
Cytochrome P450 2B6 [24] = target: T2, Cytochrome P450 2B6; experiment: Inhibition of CYP2B6 (unknown origin) at 10 uM; assay type: ADME; summary of the method: as §1
Cytochrome P450 2C9 [25] = target: T3, Cytochrome P450 2C9; experiment: Inhibition of CYP2C9 (unknown origin) at 10 uM; assay type: ADME; summary of the method: as §1
Cytochrome P450 2C8 [26] = target: T4, Cytochrome P450 2C8; experiment: Inhibition of CYP2C8 (unknown origin) at 10 uM; assay type: ADME; summary of the method: as §1
Cytochrome P450 2C19 [27] = target: T7, Cytochrome P450 2C19 (Homo sapiens, UniProt P33261); experiment: Inhibition of CYP2C19 (unknown origin) at 10 uM; assay type: ADME; summary of the method: as §1
T7 sequence (P33261 whole entry): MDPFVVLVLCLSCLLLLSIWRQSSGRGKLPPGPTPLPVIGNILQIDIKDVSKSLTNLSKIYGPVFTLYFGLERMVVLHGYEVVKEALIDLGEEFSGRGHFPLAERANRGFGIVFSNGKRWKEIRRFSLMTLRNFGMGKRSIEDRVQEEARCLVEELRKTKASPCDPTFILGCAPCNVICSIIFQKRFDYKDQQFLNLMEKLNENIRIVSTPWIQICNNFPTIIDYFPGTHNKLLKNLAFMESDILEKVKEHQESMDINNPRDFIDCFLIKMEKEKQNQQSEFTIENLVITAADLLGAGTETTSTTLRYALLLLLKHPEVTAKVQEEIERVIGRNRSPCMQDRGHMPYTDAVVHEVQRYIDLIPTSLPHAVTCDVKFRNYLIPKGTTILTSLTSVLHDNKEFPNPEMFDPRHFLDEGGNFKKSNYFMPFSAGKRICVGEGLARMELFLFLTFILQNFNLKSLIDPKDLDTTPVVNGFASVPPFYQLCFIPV

Cytochrome P450 2C19 [28] = target: T7, Cytochrome P450 2C19; experiment: Inhibition of CYP2C19 (unknown origin); assay type: ADME; summary of the method: as §1
Cytochrome P450 2D6 [29] = target: T5, Cytochrome P450 2D6; experiment: Inhibition of CYP2D6 (unknown origin) at 10 uM; assay type: ADME; summary of the method: as §1
Cytochrome P450 3A4 [30] = target: T6, Cytochrome P450 3A4; experiment: Inhibition of CYP3A4 (unknown origin) at 10 uM; assay type: ADME; summary of the method: as §1
[31] = target: Voltage-gated inwardly rectifying potassium channel KCNH2 (Homo sapiens, UniProt Q12809); experiment: Inhibition of human ERG up to 100 uM by [H3]-astemizole binding assay
Summary of the method: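 hERG activity measured as displacement of [3H]-astemizole binding, compound tested up to 100 µM.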

[32] = target: Prostaglandin D2 receptor (Homo sapiens) (UniProt Q13258); experiment: Inhibition of prostaglandin DP1 receptor (unknown origin) at 10 uM; summary of the method: as §2
[33] = target: Prostaglandin F2-alpha receptor (Homo sapiens) (UniProt P43088); experiment: Inhibition of prostaglandin FP receptor (unknown origin) at 10 uM; summary of the method: as §2
[34] = target: Prostacyclin receptor (Homo sapiens) (UniProt P43119); experiment: Inhibition of prostaglandin IP receptor (unknown origin) at 10 uM; summary of the method: as §2
[35] = target: Thromboxane A2 receptor (Homo sapiens) (UniProt P21731); experiment: Inhibition of prostaglandin TP receptor (unknown origin) at 10 uM; summary of the method: as §2
[36] = target: Prostaglandin G/H synthase 1 (Homo sapiens) (UniProt P23219); experiment: Inhibition of COX1 (unknown origin) at 10 uM; summary of the method: as §2
Chain of Prostaglandin G/H synthase 1 (Homo sapiens) (P23219 whole entry): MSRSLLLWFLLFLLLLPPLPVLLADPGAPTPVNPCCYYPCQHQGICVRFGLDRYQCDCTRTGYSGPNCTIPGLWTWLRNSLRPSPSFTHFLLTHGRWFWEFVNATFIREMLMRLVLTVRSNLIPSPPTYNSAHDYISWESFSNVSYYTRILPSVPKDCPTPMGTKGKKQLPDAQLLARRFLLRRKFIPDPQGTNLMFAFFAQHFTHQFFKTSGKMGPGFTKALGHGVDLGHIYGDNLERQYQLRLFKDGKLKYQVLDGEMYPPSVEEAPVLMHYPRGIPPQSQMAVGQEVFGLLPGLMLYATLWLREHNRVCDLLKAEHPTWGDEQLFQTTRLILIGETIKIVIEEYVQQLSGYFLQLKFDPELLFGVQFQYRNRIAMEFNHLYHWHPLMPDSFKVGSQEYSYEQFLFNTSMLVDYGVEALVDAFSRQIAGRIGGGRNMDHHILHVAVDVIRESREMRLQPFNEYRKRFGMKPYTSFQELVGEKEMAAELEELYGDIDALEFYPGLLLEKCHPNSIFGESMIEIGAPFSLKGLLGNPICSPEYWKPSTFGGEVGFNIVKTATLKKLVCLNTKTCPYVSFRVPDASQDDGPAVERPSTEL

Rattus norvegicus [37] = experiment: Antiinflammatory activity in orally dosed rat MIA model assessed as inhibition of differential weight bearing measured 30 mins post dose by incapacitance test; assay type: functional, organism-based
Summary of the method: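 MIA 0.3 mg in 50 µL saline injected into right knee and saline into left knee of rats on day 0. Day 12: randomized, single oral dose in 10% acacia in water plus 0.05% antifoam at 0.3–10 mg/kg, with diclofenac 5 mg/kg. Hind-limb weight distribution measured by incapacitance tester 30 min post dose. n = 5/group, Dunnett's test versus vehicle.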

[38] = target: Prostaglandin G/H synthase 2 (Homo sapiens) (UniProt P35354); experiment: Inhibition of COX2 (unknown origin) at 10 uM; summary of the method: as §2
[39] = Aqueous solubility of compound at pH 6 at 2 mM after 20 hrs by HPLC; assay type: physicochemical; details: aqueous medium
Summary of the method: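 Samples in DMSO dried 12 h, then redissolved at pH 6 at a 2 mM target concentration. Stirred 20 h, filtered through 0.7 µm GF filter. Filtrate concentration measured by HPLC against a DMSO standard curve.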

[40] = Clearance in rat at 1 mg/kg, iv; assay type: ADME, organism-based; details: in vivo
Summary of the method: (§3)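 Rat and dog given single iv dose of 1 mg/kg and oral dose of 5 mg/kg. Oral AUC, Cmax and half-life and iv clearance were derived from plasma levels.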

[41] = AUC in rat at 5 mg/kg, po; assay type: ADME, organism-based; details: in vivo; summary of the method: as §3
[42] = Cmax in rat at 5 mg/kg, po; assay type: ADME, organism-based; parameters: dose 5 mg/kg, route oral; details: in vivo; summary of the method: as §3
[43] = Half life in rat at 5 mg/kg, po; assay type: ADME, organism-based; details: in vivo; summary of the method: as §3
[44] = Oral bioavailability in rat at 5 mg/kg; assay type: ADME, organism-based; details: in vivo
[45] = Volume of distribution at steady state in rat at 1 mg/kg, iv or 5 mg/kg, po; assay type: ADME, organism-based; details: in vivo, read-out: Vdss
[46] = AUC in dog at 5 mg/kg, po; assay type: ADME, organism-based, Canis lupus familiaris; details: in vivo; summary of the method: as §3
[47] = Cmax in dog at 5 mg/kg, po; assay type: ADME, organism-based, Canis lupus familiaris; parameters: dose 5 mg/kg, route oral; details: in vivo; summary of the method: as §3
[48] = Half life in dog at 5 mg/kg, po; assay type: ADME, organism-based, Canis lupus familiaris; details: in vivo; summary of the method: as §3
[49] = Clearance in dog at 1 mg/kg, iv; assay type: ADME, organism-based, Canis lupus familiaris; details: in vivo; summary of the method: as §3
[50] = Volume of distribution at steady state in dog at 1 mg/kg, iv or 5 mg/kg, po; assay type: ADME, organism-based, Canis lupus familiaris; details: in vivo, read-out: Vdss
[51] = Oral bioavailability in dog at 5 mg/kg; assay type: ADME, organism-based, Canis lupus familiaris; details: in vivo

T1 sequence (P05177 whole entry): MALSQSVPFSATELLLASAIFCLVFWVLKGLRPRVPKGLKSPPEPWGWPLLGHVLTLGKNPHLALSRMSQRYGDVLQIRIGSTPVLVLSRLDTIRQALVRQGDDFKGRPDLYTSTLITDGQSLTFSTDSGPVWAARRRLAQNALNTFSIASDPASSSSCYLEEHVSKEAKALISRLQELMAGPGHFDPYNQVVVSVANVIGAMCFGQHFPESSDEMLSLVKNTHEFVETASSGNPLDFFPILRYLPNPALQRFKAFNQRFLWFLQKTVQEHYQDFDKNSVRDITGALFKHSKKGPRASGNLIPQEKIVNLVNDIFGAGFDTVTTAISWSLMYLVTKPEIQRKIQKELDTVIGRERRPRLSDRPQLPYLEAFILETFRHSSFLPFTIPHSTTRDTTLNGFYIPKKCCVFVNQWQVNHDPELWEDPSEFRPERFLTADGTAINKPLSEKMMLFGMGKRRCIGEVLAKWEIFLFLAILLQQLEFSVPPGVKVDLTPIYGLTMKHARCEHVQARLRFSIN

For Cc1ccc(N2CCC(O)CC2)nc1C(=O)Nc1c(C)cc(C(=O)O)cc1C, the IC50 (Cytochrome P450 1A2 [1]) was > 10 µM, the IC50 (Cytochrome P450 2B6 [2]) was > 10 µM and the IC50 (Cytochrome P450 2C9 [3]) was > 10 µM. For the same compound, the IC50 (Cytochrome P450 2C8 [4]) was > 10 µM, the IC50 (Cytochrome P450 2D6 [5]) was > 10 µM and the IC50 (Cytochrome P450 3A4 [6]) was > 10 µM. For the same compound, the inhibition [7] was -8%, the inhibition [8] was -4% and the inhibition [9] was 3%. The inhibition [10] was -2%, the inhibition [11] was 14% and the inhibition [12] was 5%. The inhibition [13] was -3%, the inhibition [14] was 6% and the inhibition [15] was 0%. The inhibition [16] was -8%, the Activity (Rattus norvegicus [17]) was “Active” and the inhibition at 10 µM [18] was -39%. The inhibition at 10 µM [19] was -23%, the inhibition at 10 µM [20] was 1% and the inhibition [21] was 7%. The inhibition [22] was 7%, the “inhibition (INH)” value (Cytochrome P450 1A2 [23]) was “Not Active” and the “inhibition (INH)” value (Cytochrome P450 2B6 [24]) was “Not Active”. For the same compound, the “inhibition (INH)” value (Cytochrome P450 2C9 [25]) was “Not Active”, the “inhibition (INH)” value (Cytochrome P450 2C8 [26]) was “Not Active” and the “inhibition (INH)” value (Cytochrome P450 2C19 [27]) was “Not Active”. For the same compound, the IC50 (Cytochrome P450 2C19 [28]) was > 10 µM, the “inhibition (INH)” value (Cytochrome P450 2D6 [29]) was “Not Active” and the “inhibition (INH)” value (Cytochrome P450 3A4 [30]) was “Not Active”. For the same compound, the “inhibition (INH)” value [31] was “Not Active”, the inhibition [32] was “inactive” and the inhibition [33] was “inactive”. The inhibition [34] was “inactive”, the inhibition [35] was “inactive” and the inhibition [36] was “inactive”. For the same compound, the Activity (Rattus norvegicus [37]) was “Dose-dependent effect”, the inhibition [38] was “inactive” and the solubility at 20 h, 2000 µM [39] was 762 µg/mL (≈ 1990 µM). The clearance [40] was 3 mL/min/kg, the AUC [41] was 9670 ng·h/mL and the Cmax [42] was 3100 ng/mL. It also gave a half-life [43] of 5.1 h, a bioavailability [44] of 34% and a Vd [45] of 0.34 L/kg. The AUC [46] was 6320 ng·h/mL, the Cmax [47] was 1870 ng/mL and the half-life [48] was 5.1 h. For the same compound, the clearance [49] was 10 mL/min/kg, the Vd [50] was 1.73 L/kg and the bioavailability [51] was 75%.

Reference: ChEMBL document CHEMBL3792364, “Identification and biological activity of 6-alkyl-substituted 3-methyl-pyridine-2-carbonyl amino dimethyl-benzoic acid EP4 antagonists” (Bioorg Med Chem Lett, 2016)
